In ChEMBL document CHEMBL1145901, “A novel ergot alkaloid as a 5-HT(1A) inhibitor produced by Dicyma sp” (J Med Chem, 2003):

Columns and labels:
[1] = molecular target: T1, 5-hydroxytryptamine receptor 2C (Homo sapiens, UniProt P28335); assay: Binding affinity against 5-hydroxytryptamine 2C receptor human cloned receptors in HEK 293 cells using [3H]mesulergine as radioligand; assay type: cell-based, HEK293
T1 sequence (P28335 whole entry): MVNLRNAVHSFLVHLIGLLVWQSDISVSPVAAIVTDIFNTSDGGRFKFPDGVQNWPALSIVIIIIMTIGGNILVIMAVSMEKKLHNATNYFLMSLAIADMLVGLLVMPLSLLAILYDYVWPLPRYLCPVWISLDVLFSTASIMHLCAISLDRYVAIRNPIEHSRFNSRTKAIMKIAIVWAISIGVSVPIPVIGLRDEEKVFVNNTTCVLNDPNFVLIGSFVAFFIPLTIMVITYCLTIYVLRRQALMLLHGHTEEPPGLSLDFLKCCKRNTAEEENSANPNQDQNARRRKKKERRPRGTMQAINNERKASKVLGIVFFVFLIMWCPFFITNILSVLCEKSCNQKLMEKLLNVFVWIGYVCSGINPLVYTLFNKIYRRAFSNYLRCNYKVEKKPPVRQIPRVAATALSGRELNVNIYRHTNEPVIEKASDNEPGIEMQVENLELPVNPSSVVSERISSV

[2] = molecular target: T2, 5-hydroxytryptamine receptor 1B (Homo sapiens, UniProt P28222); assay: Binding affinity against human 5-hydroxytryptamine 1B receptor cloned receptors in CHO cells using [3H]5-CT as radioligand; assay type: cell-based
T2 sequence (P28222 whole entry): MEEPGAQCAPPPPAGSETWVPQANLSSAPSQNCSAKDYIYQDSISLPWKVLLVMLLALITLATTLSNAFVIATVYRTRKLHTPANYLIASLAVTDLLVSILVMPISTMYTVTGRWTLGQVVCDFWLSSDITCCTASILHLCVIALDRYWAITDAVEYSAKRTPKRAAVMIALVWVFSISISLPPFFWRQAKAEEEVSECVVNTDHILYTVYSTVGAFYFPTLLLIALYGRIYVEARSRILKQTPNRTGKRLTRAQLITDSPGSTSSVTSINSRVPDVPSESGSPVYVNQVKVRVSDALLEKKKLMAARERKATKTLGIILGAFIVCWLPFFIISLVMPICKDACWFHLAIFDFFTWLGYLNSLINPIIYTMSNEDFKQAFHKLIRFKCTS
Procedure, shortened: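 Membranes from CHO cells expressing human 5-HT1B, in 50 mM Tris-HCl pH 7.4 with 0.1% ascorbate, 10 μM pargyline, 0.5 mM EDTA and 10 mM MgCl2. Compound in DMSO was preincubated 15 min at RT, then 10 nM stock [3H]-5-CT was added for 30-45 min at 37 °C. Filtration on PEI-treated GF/C, scintillation counting; 200 μM 5-HT (stock) defined nonspecific binding. Four-parameter IC50, Cheng-Prusoff Ki, mean of at least two determinations.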

[3] = molecular target: 5-hydroxytryptamine receptor 7 (Homo sapiens, UniProt P34969); assay: Binding affinity against 5-hydroxytryptamine 7 human receptors
Sequence of 5-hydroxytryptamine receptor 7 (P34969 whole entry): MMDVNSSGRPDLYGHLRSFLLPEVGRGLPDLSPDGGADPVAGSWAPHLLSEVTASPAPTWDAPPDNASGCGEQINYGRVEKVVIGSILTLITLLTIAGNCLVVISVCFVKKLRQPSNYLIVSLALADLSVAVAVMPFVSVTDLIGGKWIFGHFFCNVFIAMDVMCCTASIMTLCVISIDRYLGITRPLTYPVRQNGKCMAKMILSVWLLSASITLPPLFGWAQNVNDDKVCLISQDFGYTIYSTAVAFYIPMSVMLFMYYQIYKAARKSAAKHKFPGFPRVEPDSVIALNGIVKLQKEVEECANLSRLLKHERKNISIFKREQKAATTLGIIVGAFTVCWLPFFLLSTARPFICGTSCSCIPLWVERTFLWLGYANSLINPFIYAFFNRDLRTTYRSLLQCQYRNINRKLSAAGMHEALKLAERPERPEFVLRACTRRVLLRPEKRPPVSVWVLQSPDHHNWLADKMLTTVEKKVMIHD

[4] = molecular target: T3, 5-hydroxytryptamine receptor 1A (Homo sapiens, UniProt P08908); assay: Binding affinity against 5-hydroxytryptamine 1A human cloned receptors in HEK293 cells; assay type: cell-based
T3 sequence (P08908 whole entry): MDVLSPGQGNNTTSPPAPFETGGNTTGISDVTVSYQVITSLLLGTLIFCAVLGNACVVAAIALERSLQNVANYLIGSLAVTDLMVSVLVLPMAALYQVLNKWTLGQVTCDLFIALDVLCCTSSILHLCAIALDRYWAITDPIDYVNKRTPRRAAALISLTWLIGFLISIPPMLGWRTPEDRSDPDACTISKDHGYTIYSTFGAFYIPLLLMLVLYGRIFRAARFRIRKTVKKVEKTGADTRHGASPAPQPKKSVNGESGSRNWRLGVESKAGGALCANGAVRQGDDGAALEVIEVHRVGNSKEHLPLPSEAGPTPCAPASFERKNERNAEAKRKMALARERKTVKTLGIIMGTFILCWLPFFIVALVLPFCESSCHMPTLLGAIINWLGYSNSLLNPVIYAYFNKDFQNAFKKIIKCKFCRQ
Procedure, shortened: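 Human 5-HT1A stably expressed in HEK 293 cells. Membranes were homogenised in ice-cold 50 mM Tris (pH 7.7 at 25 °C) and stored at -70 °C. Binding was measured as displacement of [3H]-8-OH-DPAT. IC50 came from a four-parameter logistic fit of cpm and was converted to Ki by Cheng-Prusoff. Values are the mean of at least two determinations.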

[5] = molecular target: T4, 5-hydroxytryptamine receptor 2A (Homo sapiens, UniProt P28223); assay: Binding affinity against 5-hydroxytryptamine 2A receptor human cloned receptors in HEK 293 cells using [3H]ketanserin as radioligand; assay type: cell-based, HEK293
T4 sequence (P28223 whole entry): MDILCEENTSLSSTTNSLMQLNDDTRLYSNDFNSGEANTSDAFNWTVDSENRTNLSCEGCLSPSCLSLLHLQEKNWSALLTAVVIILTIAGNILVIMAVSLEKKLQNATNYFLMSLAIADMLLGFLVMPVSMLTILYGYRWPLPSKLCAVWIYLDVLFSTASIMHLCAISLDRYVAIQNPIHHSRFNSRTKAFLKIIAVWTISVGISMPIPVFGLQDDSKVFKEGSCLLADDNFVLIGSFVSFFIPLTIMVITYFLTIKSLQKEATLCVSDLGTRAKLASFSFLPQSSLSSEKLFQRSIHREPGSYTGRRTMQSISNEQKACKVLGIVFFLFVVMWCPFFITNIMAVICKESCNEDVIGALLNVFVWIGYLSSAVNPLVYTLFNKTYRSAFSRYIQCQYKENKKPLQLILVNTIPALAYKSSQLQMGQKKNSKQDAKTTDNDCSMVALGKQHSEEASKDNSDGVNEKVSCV

[6] = molecular target: 5-hydroxytryptamine receptor 6 (Homo sapiens, UniProt P50406); assay: Binding affinity against 5-hydroxytryptamine 6 human cloned receptors in HeLa cells using [3H]LSD as radioligand; assay type: cell-based
Sequence of 5-hydroxytryptamine receptor 6 (P50406 whole entry): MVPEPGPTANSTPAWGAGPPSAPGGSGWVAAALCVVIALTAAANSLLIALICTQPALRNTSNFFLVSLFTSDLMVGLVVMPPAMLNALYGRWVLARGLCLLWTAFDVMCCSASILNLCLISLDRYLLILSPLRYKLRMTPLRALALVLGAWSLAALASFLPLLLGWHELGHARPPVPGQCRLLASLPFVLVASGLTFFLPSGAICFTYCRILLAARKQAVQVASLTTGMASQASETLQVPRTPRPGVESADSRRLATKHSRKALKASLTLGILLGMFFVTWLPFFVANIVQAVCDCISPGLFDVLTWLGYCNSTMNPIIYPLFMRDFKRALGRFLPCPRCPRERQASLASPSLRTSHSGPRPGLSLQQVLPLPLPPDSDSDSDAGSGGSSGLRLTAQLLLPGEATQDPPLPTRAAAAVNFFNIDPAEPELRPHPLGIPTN

[7] = molecular target: T5, 5-hydroxytryptamine receptor 1A (Homo sapiens) (UniProt P08908); assay: Intrinsic activity for human 5-hydroxytryptamine 1A receptors HEK 293 cell membranes using [35S]GTP gamma-S; assay type: functional; conditions: HEK293
T5 sequence (whole entry): T3 sequence (P08908 whole entry)
Procedure, shortened: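 Membranes from 10^6 HEK293 cells were preincubated with compound for 30 min at 30 °C in 20 mM HEPES pH 7.4 with 3 mM MgCl2, 100 mM NaCl, 10 μM GDP and 0.2 mM ascorbate. [35S]GTPγS (100 pM assay concentration) was then added for 30 min at 30 °C. Nonspecific binding used unlabeled GTPγS. Samples were filtered on GF/B and counted by scintillation. Intrinsic activity is relative to 5-HT; four to seven independent experiments.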

[8] = molecular target: T3, 5-hydroxytryptamine receptor 1A; assay: (§1) Binding affinity against human 5-hydroxytryptamine 1A receptors HEK 293 cell membranes using [35S]GTP gamma-S; assay type: functional, HEK293
[9] = molecular target: T5, 5-hydroxytryptamine receptor 1A (Homo sapiens); assay: as §1; assay type: functional; conditions: HEK293
[10] = molecular target: T2, 5-hydroxytryptamine receptor 1B; assay: Binding affinity against human 5-hydroxytryptamine 1B receptor cloned receptors in CHO cells; assay type: cell-based
Procedure, shortened: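 Human 5-HT1B-expressing CHO cell membranes were homogenized in ice-cold 50 mM Tris (pH 7.7) and stored at -70 °C. They were resuspended in 50 mM Tris-HCl pH 7.4 containing 0.1% ascorbate, 10 μM pargyline, 0.5 mM EDTA and 10 mM MgCl2. Compound in DMSO was preincubated with membranes for 15 min at RT. [3H]-5-CT (added from 10 nM) was then incubated 30-45 min at 37 °C. Samples were filtered and counted by scintillation. Nonspecific binding used 5-HT. IC50 came from a four-parameter fit; Ki by Cheng-Prusoff. Results are means of ≥2 determinations.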

[11] = molecular target: T3, 5-hydroxytryptamine receptor 1A; assay: Binding affinity against 5-hydroxytryptamine 1A human cloned receptors in HEK293 cells using [3H]8-OH-DPAT as radioligand; assay type: cell-based
[12] = molecular target: T4, 5-hydroxytryptamine receptor 2A; assay: Binding affinity against 5-hydroxytryptamine 2A receptor human cloned receptorswithouteffect in HEK 293 cells using [3H]ketanserin as radioligand; assay type: cell-based, HEK293
[13] = molecular target: T2, 5-hydroxytryptamine receptor 1B; assay: Binding affinity against cloned human 5-hydroxytryptamine 1B receptor in CHO cells using [3H]5-CT as radioligand; assay type: cell-based
D(2) dopamine receptor = D(2) dopamine receptor (Homo sapiens, UniProt P14416); assay: Binding affinity against human Dopamine receptor D2 in CHO cells using [125I]iodosulpiride; assay type: cell-based
Sequence of D(2) dopamine receptor (P14416 whole entry): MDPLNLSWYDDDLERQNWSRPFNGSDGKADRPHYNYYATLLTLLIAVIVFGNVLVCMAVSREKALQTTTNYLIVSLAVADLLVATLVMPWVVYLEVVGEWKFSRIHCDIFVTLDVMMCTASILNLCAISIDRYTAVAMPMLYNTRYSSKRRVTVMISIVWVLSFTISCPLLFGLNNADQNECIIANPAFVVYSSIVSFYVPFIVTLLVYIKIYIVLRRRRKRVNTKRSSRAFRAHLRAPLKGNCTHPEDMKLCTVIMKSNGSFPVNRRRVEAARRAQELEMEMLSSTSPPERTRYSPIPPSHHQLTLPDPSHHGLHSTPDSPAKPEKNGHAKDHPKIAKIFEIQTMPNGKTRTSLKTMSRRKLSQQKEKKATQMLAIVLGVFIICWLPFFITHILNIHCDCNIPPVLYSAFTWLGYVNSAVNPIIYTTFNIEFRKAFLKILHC

[14] = molecular target: T1, 5-hydroxytryptamine receptor 2C; assay: Binding affinity against 5-hydroxytryptamine 2C receptor human cloned receptorswithouteffect in HEK 293 cells using [3H]mesulergine as radioligand; assay type: cell-based, HEK293
Procedure, shortened: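 Filtration binding on membranes from cells stably expressing the human cloned receptor, homogenized in ice-cold 50 mM Tris (pH 7.7). Assay buffer was 50 mM Tris-HCl pH 7.4 with 0.1% ascorbic acid, 10 μM pargyline, 0.5 mM EDTA and 10 mM MgCl2. Compound in DMSO was preincubated 15 min at room temperature, then radioligand was added for 30-45 min at 37 °C. Read-out was scintillation counting. IC50 came from a four-parameter logistic fit and Ki from Cheng-Prusoff; values are the mean of at least two determinations.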

| Structure (SMILES) | Ki [3] [nM] | Ki [5] [nM] | Ki [6] [nM] | Intrinsic activity [7] | EC50 [8] [nM] | Emax [9] | Stimulation [9] | further results |
| --- | --- | --- | --- | --- | --- | --- | --- | --- |
| NCCCC1(CCCN)CCc2cccc(O)c2C1 | 3.16 | 10000 | 126 | – | – | – | – | Ki [1]: 12600 nM; Ki [2]: 316 nM; Ki [4]: 2 nM |
| NCCc1c[nH]c2ccc(O)cc12 | – | – | – | 1 | – | – | – | – |
| CN1CCN(c2cc3c(cc2Cl)CCN3C(=O)Nc2ccc(-c3ccncc3)c3ccccc23)CC1 | – | – | – | 0.33 | 19.1 | 144 | 42% | – |
| NCCc1c[nH]c2ccc(C(N)=O)cc12 | – | > 5010 | 1000 | – | – | – | – | Ki [10]: 1.26 nM |
| CC(C)C[C@H]1C(=O)N[C@@H](Cc2ccccc2)[C@]2(O)O[C@@](C)(NC(=O)[C@@H]3C=C4c5cccc6[nH]cc(c56)C[C@H]4N(C)C3)C(=O)N12 | 6.31 | – | 50.1 | 1.11 | 2 | 229 | 138 | Ki [11]: 0.0631 nM; Ki [12]: 15.8 nM; Ki [13]: 3.16 nM; Ki (D(2) dopamine receptor): 3.16 nM; Ki [14]: 15.8 nM |
